Reference: ChEMBL document CHEMBL4145683, “Total Synthesis and Structure-Activity Relationships Study of Odilorhabdins, a New Class of Peptides Showing Potent Antibacterial Activity” (J Med Chem, 2018)
Converted amounts (≈) assume the structure as drawn. Non-standard residues stand in square brackets, D forms with d. Residues, ends and D or L forms follow the SMILES beside them. *: point of attachment. Dab(3S-OH) = NC[C@H](O)[C@H](N)C(=O)O; ΔZArg = N=C(N)NCC/C=C(\N)C(=O)O; dOrn = NCCC[C@@H](N)C(=O)O; NH(CH2)4NH2 = NCCCCN*

Tests used:
Klebsiella pneumoniae = test: Antimicrobial activity against Klebsiella pneumoniae ATCC 43816 by broth microdilution method; format: functional; settings: Klebsiella pneumoniae, ATCC 43816; read-out: MIC
Outline: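 Broth microdilution MIC per CLSI M07-A10, with inoculum prepared by direct colony suspension. Reference strains were from ATCC and NCTC.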

Escherichia coli [1] = test: Inhibition of bacterial protein synthesis in cell-free Escherichia coli incubated for 1 hr and measured for every 20 mins by bacterial cell-free transcription-translation assay; format: functional
Outline: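 E. coli cell-free coupled transcription-translation used a GFP gene in pEXP5-CT as template, started with 1 μg plasmid in 50 μL reactions. Feed buffer was added at 30 min, with incubation at 30 °C. Fluorescence (ex 475/em 520 nm) was read every 20 min. IC50 was taken at 1 h after feed addition from a four-parameter log(inhibitor)–response fit. Duplicates.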

Escherichia coli [2] = test: microbe, parasite or virus in culture; settings: ATCC 25922

Compound	MIC (Klebsiella pneumoniae)	IC50 (Escherichia coli [1]; Escherichia coli)	MIC (Escherichia coli [2])	IC50 (Escherichia coli [1])
N=C(N)NCC/C=C(\NC(=O)[C@H](CCCCN)NC(=O)[C@H](Cc1cnc[nH]1)NC(=O)[C@@H]1CCCN1C(=O)[C@@H](CCCN)NC(=O)CNC(=O)[C@@H](N)[C@@H](O)CN)C(=O)N[C@@H](CCCCN)C(=O)NCCCCN	> 64 µg/mL	> 40 µM	> 64 µg/mL	–
N=C(N)NCC/C=C(\NC(=O)[C@H](CCCCN)NC(=O)[C@H](Cc1cnc[nH]1)NC(=O)[C@@H]1CCCN1C(=O)[C@@H](CCCN)NC(=O)CNC(=O)[C@@H](NC(=O)[C@H](CO)NC(=O)[C@@H](N)CCCCN)[C@@H](O)CN)C(=O)N[C@@H](CCCCN)C(=O)NCCCCN	> 64 µg/mL	> 40 µM	> 64 µg/mL	–
GENTAMICIN	–	–	–	0.31 µM
NCCCC[C@H](NC(=O)[C@H](Cc1cnc[nH]1)NC(=O)[C@@H]1CCCN1C(=O)[C@@H](CCCN)NC(=O)CNC(=O)[C@@H](NC(=O)[C@@H](NC(=O)[C@@H](N)CCCCN)[C@@H](O)CN)[C@@H](O)CN)C(=O)O	> 64 µg/mL	10 µM	> 64 µg/mL	–
N=C(N)NCC/C=C(\NC(=O)[C@H](CCCCN)NC(=O)[C@H](Cc1cnc[nH]1)NC(=O)[C@@H]1CCCN1C(=O)[C@@H](CCCN)NC(=O)CNC(=O)[C@H](CO)NC(=O)[C@@H](NC(=O)[C@@H](N)CCCCN)[C@@H](O)CN)C(=O)N[C@@H](CCCCN)C(=O)NCCCCN (H-K[Dab(3S-OH)]SG[dOrn]PHK[ΔZArg]K-{NH(CH2)4NH2})	4 µg/mL (≈ 3.24 µM)	0.66 µM	4 µg/mL (≈ 3.24 µM)	–
NCCCC[C@H](N)C(=O)N[C@H](C(=O)N[C@H](C(=O)NCC(=O)N[C@H](CCCN)C(=O)N1CCC[C@H]1C(=O)N[C@@H](Cc1cnc[nH]1)C(=O)O)[C@@H](O)CN)[C@@H](O)CN	> 64 µg/mL	9.6 µM	> 64 µg/mL	–
N=C(N)NCC/C=C(\NC(=O)[C@H](CCCCN)NC(=O)[C@H](Cc1cnc[nH]1)NC(=O)[C@@H]1CCCN1C(=O)[C@@H](CCCN)NC(=O)CNC(=O)[C@@H](NC(=O)[C@@H](NC(=O)[C@@H](N)CCCCN)[C@@H](O)CN)[C@@H](O)CN)C(=O)N[C@@H](CCCCN)C(=O)O (H-K[Dab(3S-OH)][Dab(3S-OH)]G[dOrn]PHK[ΔZArg]K-OH)	4 µg/mL (≈ 3.35 µM)	0.36 µM	16 µg/mL (≈ 13.4 µM)	–
C[C@H](O)[C@H](NC(=O)[C@@H](N)CCCCN)C(=O)N[C@H](C(=O)NCC(=O)N[C@H](CCCN)C(=O)N1CCC[C@H]1C(=O)N[C@@H](Cc1cnc[nH]1)C(=O)N[C@@H](CCCCN)C(=O)N/C(=C\CCNC(=N)N)C(=O)N[C@@H](CCCCN)C(=O)NCCCCN)[C@@H](O)CN	> 64 µg/mL	> 40 µM	> 64 µg/mL	–
C[C@H](NC(=O)[C@H](Cc1cnc[nH]1)NC(=O)[C@@H]1CCCN1C(=O)[C@@H](CCCN)NC(=O)CNC(=O)[C@@H](NC(=O)[C@@H](NC(=O)[C@@H](N)CCCCN)[C@@H](O)CN)[C@@H](O)CN)C(=O)N/C(=C\CCNC(=N)N)C(=O)N[C@@H](CCCCN)C(=O)NCCCCN	4 µg/mL (≈ 3.31 µM)	1.85 µM	16 µg/mL (≈ 13.3 µM)	–
CC[C@H]1OC(=O)[C@H](C)[C@@H](O[C@H]2C[C@@](C)(OC)[C@@H](O)[C@H](C)O2)[C@H](C)[C@@H](O[C@@H]2O[C@H](C)C[C@H](N(C)C)[C@H]2O)[C@](C)(O)C[C@@H](C)C(=O)[C@H](C)[C@@H](O)[C@]1(C)O [ERYTHROMYCIN]	–	2.12 µM	–	–
C/C=C(\NC(=O)[C@H](CCCCN)NC(=O)[C@H](Cc1cnc[nH]1)NC(=O)[C@@H]1CCCN1C(=O)[C@@H](CCCN)NC(=O)CNC(=O)[C@@H](NC(=O)[C@@H](NC(=O)[C@@H](N)CCCCN)[C@@H](O)CN)[C@@H](O)CN)C(=O)N[C@@H](CCCCN)C(=O)NCCCCN	8 µg/mL (≈ 6.7 µM)	0.83 µM	16 µg/mL (≈ 13.4 µM)	–
O=C(N[C@H](CO)[C@H](O)c1ccc([N+](=O)[O-])cc1)C(Cl)Cl [CHLORAMPHENICOL]	–	7.74 µM	–	–
CN[C@@H]1[C@H](O)[C@H](NC)[C@H]2O[C@@]3(O)C(=O)C[C@@H](C)O[C@H]3O[C@@H]2[C@H]1O [SPECTINOMYCIN]	–	0.99 µM	–	–
